{
  "source": "ChEMBL document CHEMBL1130321",
  "about": "“Synthesis and in vitro activity of 3 beta-substituted-3 alpha-hydroxypregnan-20-ones: allosteric modulators of the GABAA receptor” (J Med Chem, 1997)",
  "key": {"[1]": {"target": "GABA-A receptor; anion channel", "experiment": "Ability to allosterically modulate the binding of [35S]TBPS to gamma-aminobutyric-acid A receptor in rat brain cortical P2 membranes.", "format": "cell membranes, Membrane", "in_short": "(§1)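 Rat cortical P2 membranes washed in 200 mM NaCl/50 mM Na-K phosphate pH 7.4. Incubated with 2 nM [35S]TBPS, 5 µM GABA and compound at nine concentrations from 1 nM to 10 µM final (DMSO 0.5% final), 90 min at room temperature. Nonspecific binding was defined with 2 µM unlabeled TBPS. Read-out was filtration and scintillation counting. IC50 and Imax came from partial or full inhibition fits chosen by F-test. Values are mean ± SEM of 3-9 experiments.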"}, "Rattus norvegicus [2]": {"organism": "Rattus norvegicus", "experiment": "Percent of maximal extent of inhibition was calculated by fitting [35S]TBPS inhibition data to a sigmoid function (rat brain cortical P2 membranes) at 10 uM concentration", "format": "functional", "in_short": "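Rat cortical P2 membranes washed in 200 mM NaCl/50 mM Na-K phosphate, pH 7.4. Incubated 90 min at room temperature with 2 nM [35S]TBPS, 5 μM GABA and steroid in DMSO (0.5% final). Nonspecific binding defined with 2 μM unlabeled TBPS. Filtration, scintillation counting. Partial or full inhibition model chosen by F-test.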"}, "Rattus norvegicus [3]": {"organism": "Rattus norvegicus", "experiment": "Percent of maximal extent of inhibition was calculated by fitting [35S]TBPS inhibition data to a sigmoid function (rat brain cortical P2 membranes).", "format": "functional", "in_short": "as §1"}, "[4]": {"target": "GABA-A receptor; anion channel", "experiment": "Allosteric modulation of [35S]TBPS binding to Gamma-aminobutyric acid A receptor in rat brain cortical P2 membranes (inhibits binding with two components)", "format": "cell membranes, Membrane", "in_short": "as §1"}},
  "data": [
    {"smiles": "CSC[C@@]1(O)CC[C@@]2(C)[C@@H](CC[C@@H]3[C@@H]2CC[C@]2(C)[C@@H](C(C)=O)CC[C@@H]32)C1", "values": [
      {"measurement": "IC50", "setting": "[1]", "value": "> 10000", "unit": "nM"},
      {"measurement": "Imax", "setting": "Rattus norvegicus [2]", "value": 46, "unit": "%"}
    ]},
    {"smiles": "CC(=O)[C@H]1CC[C@H]2[C@@H]3CC[C@@H]4C[C@H](O)CC[C@]4(C)[C@H]3CC[C@]12C", "note": "[ELTANOLONE]", "values": [
      {"measurement": "Imax", "setting": "Rattus norvegicus [3]", "value": 65, "unit": "%"},
      {"measurement": "IC50", "setting": "[4]", "value": 44, "unit": "nM"}
    ]}
  ]
}
